ChEMBL document CHEMBL3596186, “Synthesis and biological evaluation of diarylthiazole derivatives as antimitotic and antivascular agents with potent antitumor activity” (Bioorg Med Chem, 2015)
The source made the active and inactive calls. The calls are words filed in the database; no cut-off is given here.

How the values were obtained:
[1] = system: HepG2; test: Induction of apoptosis in human HepG2 cells assessed as viable cells at 0.5 uM after 24 hrs by annexin V/propidium iodide staining-based flow cytometry (reference value: 89.8%); format: functional; details: HepG2, 24 h, read-out: Activity
[2] = system: HepG2; test: Induction of apoptosis in human HepG2 cells assessed as early apoptotic cells at 1 uM after 24 hrs by annexin V/propidium iodide staining-based flow cytometry (reference value: 0.87%); format: functional
[3] = system: HepG2; test: Induction of apoptosis in human HepG2 cells assessed as viable cells at 1 uM after 24 hrs by annexin V/propidium iodide staining-based flow cytometry (reference value: 89.8%); format: functional; details: HepG2, 24 h, read-out: Activity
[4] = system: HepG2; test: Induction of apoptosis in human HepG2 cells assessed as late apoptotic cells at 0.2 uM after 48 hrs by annexin V/propidium iodide staining-based flow cytometry (reference value: 3.74%); format: functional
[5] = system: HepG2; test: Induction of apoptosis in human HepG2 cells assessed as early apoptotic cells at 1 uM after 48 hrs by annexin V/propidium iodide staining-based flow cytometry (reference value: 0.87%); format: functional
[6] = system: HepG2; test: Induction of apoptosis in human HepG2 cells assessed as necrotic cells at 1 uM after 48 hrs by annexin V/propidium iodide staining-based flow cytometry (reference value: 1.59%); format: functional
[7] = system: HepG2; test: Induction of apoptosis in human HepG2 cells assessed as viable cells at 1 uM after 48 hrs by annexin V/propidium iodide staining-based flow cytometry (reference value: 89.8%); format: functional; details: HepG2, 48 h, read-out: Activity
[8] = system: HepG2; test: Antimitotic activity in human HepG2 cells assessed as inhibition of microtubule formation at 0.2 uM after 24 hrs by DAPI staining-based immmunofluorescence assay; format: functional, cell-based
How it was run: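 HepG2 cells seeded in 6-well plates and treated with compound. Fixed in 4% paraformaldehyde, permeabilized with 0.5% Triton X-100 in PBS, blocked 30 min in 5% goat serum at room temperature. Stained with monoclonal anti-α-tubulin 1 h at room temperature, then fluorescent secondary antibody, nuclei labelled with DAPI. Viewed by fluorescence microscopy.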

[9] = system: HUVEC; test: Antivascular activity against HUVEC assessed as inhibition of tube formation at 125 to 500 nM after 8 hrs by Matrigel assay; format: functional, cell-based; details: Homo sapiens
How it was run: (§1)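 Wells of prechilled plates coated with Matrigel and solidified 45 min at 37 °C. HUVECs (1 × 10^4) in EBM-2 containing compound (125-500 nM) seeded onto the gel and incubated 8 h at 37 °C. Capillary networks photographed at 100×; tubule numbers and line lengths counted manually.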

[10] = system: HUVEC; test: Antivascular activity against HUVEC assessed as aggregation of cells in small clumps at 250 to 500 nM after 8 hrs by Matrigel assay; format: functional, cell-based; details: Homo sapiens; how it was run: as §1
[11] = system: HCT-116; test: Antitumor activity against human HCT116 cells xenografted in ip dosed Balb/c athymic nude mouse assessed as tumor growth inhibition administered daily; format: functional, organism-based
How it was run: (§2)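 Female Balb/C athymic nude mice, 5-6 weeks old, implanted s.c. in the right flank with HCT116 cells in 100 µL HBSS. Tumor volume (π/6 × L × W²) and body weight measured every 2 days. Inhibition = (1 − treated/control tumor weight) × 100%.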

[12] = system: HCT-116; test: Antitumor activity against human HCT116 cells xenografted in Balb/c athymic nude mouse assessed as tumor growth inhibition at 50 mg/kg, ip administered daily after 42 days; format: functional; details: HCT-116, ip, 1008 h, read-out: TGI; how it was run: as §2
[13] = system: Mus musculus; test: Toxicity in Balb/c athymic nude mouse xenografted with human SKOV3 cells assessed as loss in body weight at 20 to 50 mg/kg, ip administered daily; format: organism-based, SK-OV-3; details: in vivo
How it was run: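 Female Balb/C athymic nude mice, 5-6 weeks old, carrying s.c. right-flank SK-OV-3 xenografts started from cells in HBSS. At about 100 mm3, groups of 6 received vehicle, 5-FU 10 mg/kg, or test agent i.p. daily. Body weight was measured every two days.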

[14] = system: Mus musculus; test: Toxicity in Balb/c athymic nude mouse xenografted with human HCT116 cells assessed as change in feeding and animal behavior at 20 to 50 mg/kg, ip administered daily; format: organism-based, HCT-116; details: in vivo
[15] = Antiproliferative activity against human A2780S cells after 48 hrs by MTT assay; format: functional, cell-based; details: A2780, 48 h
How it was run: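 HCT116, HepG2, SMMC-7721, SK-OV-3 and A2780s grown in DMEM; A549 and MCF-7 in RPMI-1640; all with 10% FBS and penicillin/streptomycin at 37 °C, 5% CO2. Log-phase cells at 40,000-50,000 cells/mL treated with graded concentrations for 48 h. MTT 3 h, DMSO solubilization, A570. IC50 from percent growth versus untreated control; mean ± SEM of ≥3 independent dose-response experiments.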

[16] = system: MCF7; test: Resistance ratio, ratio of IC50 for human doxorubicin-resistant MCF7 cells to IC50 for human MCF7 cells; format: functional
How it was run: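 MTT assay: log-phase cells at 40,000-50,000 cells/mL in RPMI-1640 with 10% FBS, exposed to graded concentrations for 48 h, then MTT 3 h, DMSO solubilization, absorbance at 570 nm. IC50 from growth versus untreated control, at least three independent experiments. Ratio = resistant-line IC50 / parental-line IC50.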

[17] = system: HCT-116; test: Cell cycle arrest in human HCT116 cells assessed as accumulation at S phase at 0.5 uM after 24 hrs by flow cytometry (reference value: 25.66%); format: functional
[18] = system: HCT-116; test: Cell cycle arrest in human HCT116 cells assessed as accumulation at G2/M phase at 0.2 uM after 24 hrs by flow cytometry (reference value: 20.36%); format: functional
[19] = system: HCT-116; test: Induction of apoptosis in human HCT116 cells assessed as early apoptotic cells at 0.2 uM after 24 hrs by annexin V/propidium iodide staining-based flow cytometry (reference value: 2.83%); format: functional
How it was run: (§3)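 HCT116 cells treated with compound or DMSO for 24 or 48 h, trypsinized, washed twice in PBS and dual-stained with annexin-V and PI. Analysed by flow cytometry: early apoptotic cells scored as annexin-V+/PI−, late apoptotic cells as annexin-V+/PI+.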

[20] = system: HCT-116; test: Induction of apoptosis in human HCT116 cells assessed as viable cells at 0.5 uM after 24 hrs by annexin V/propidium iodide staining-based flow cytometry (reference value: 92%); format: functional; details: HCT-116, 24 h, read-out: Activity
[21] = system: HCT-116; test: Induction of apoptosis in human HCT116 cells assessed as early apoptotic cells at 0.5 uM after 48 hrs by annexin V/propidium iodide staining-based flow cytometry (reference value: 2.83%); format: functional; how it was run: as §3
[22] = system: HCT-116; test: Induction of apoptosis in human HCT116 cells assessed as late apoptotic cells at 0.5 uM after 48 hrs by annexin V/propidium iodide staining-based flow cytometry (reference value: 1.71%); format: functional
[23] = system: HCT-116; test: Induction of apoptosis in human HCT116 cells assessed as viable cells at 0.5 uM after 48 hrs by annexin V/propidium iodide staining-based flow cytometry (reference value: 92%); format: functional; details: HCT-116, 48 h, read-out: Activity
[24] = system: HCT-116; test: Induction of apoptosis in human HCT116 cells assessed as late apoptotic cells at 1 uM after 48 hrs by annexin V/propidium iodide staining-based flow cytometry (reference value: 1.71%); format: functional
[25] = system: HepG2; test: Cell cycle arrest in human HepG2 cells assessed as accumulation at G1 phase at 0.5 uM after 24 hrs by flow cytometry (reference value: 62.74%); format: functional

CCOc1ccc(-c2nc(N)sc2-c2cc(OC)c(OC)c(OC)c2)cc1
viability at 0.5 µM [1]: 80.7%
Activity [2]: 25.4%
viability at 1 µM [3]: 65.4%
Activity [4]: 4.17%
Activity [5]: 74%
Activity [6]: 0.4%
viability at 1 µM [7]: 25.9%
Activity [8]: Active
Activity [9]: Active
Activity [10]: Active
Activity [11]: Dose-dependent effect
inhibition in vivo at 50 mg/kg [12]: 55.1%
Activity [13]: Toxic
Activity [14]: Non-toxic
IC50 [15]: 16 nM
Ratio IC50 [16]: 1.9
Activity [17]: 20.51%
Activity [18]: 48.79%
Activity [19]: 7.8%
viability at 0.5 µM [20]: 74.5%
Activity [21]: 40.3%
Activity [22]: 26.2%
viability at 0.5 µM [23]: 29.1%
Activity [24]: 32.6%
Activity [25]: 30.08%
